Calls of active or inactive are those of the source. The rule behind the calls is not given here.
Legend:
[1] = system: HeLa; assay: Cytotoxicity against human HeLa cells assessed as cell rounding up to 60 uM after 3 hrs; format: cell-based
Summary of the method: (§1)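 HeLa monolayers seeded 1 day before at 1×10^5 cells/well in DMEM with 3% heat-inactivated FBS. Compound applied, cells incubated 37°C for 3 h. Monolayer disruption scored by microscopy as rounding and as percentage of cells detached from the plate.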

[2] = system: Yersinia pestis; assay: (§2) Inhibition of T3SS-mediated YopH secretion in Yersinia pestis JG401 after 2 hrs by Western blotting
[3] = system: HeLa; assay: Inhibition pCD1 positive Yersinia pestis JG153 T3SS-mediated morphological changes in human HeLa cells after 3 hrs; format: cell-based
[4] = system: HeLa; assay: Cytotoxicity against human HeLa cells assessed as cell detachment up to 60 uM after 3 hrs; format: cell-based; summary of the method: as §1
[5] = system: Yersinia pestis; assay: Toxicity in Yersinia pestis JG153 assessed as growth inhibition at 60 uM measured 6 mins intervals for 24 hrs; format: organism-based
[6] = system: Escherichia coli; assay: Inhibition of T3SS-mediated Tir secretion in enteropathogenic Escherichia coli KC14 harboring pKC17 at after 2 hrs by Western blotting
[7] = system: Yersinia pestis; assay: (§3) Inhibition of T3SS-mediated YopD secretion in Yersinia pestis JG401 after 2 hrs by Western blotting
[8] = system: Yersinia pestis; assay: Inhibition of translocation of YopE::Bla fusion from pMM85 expressing Yersinia pestis JG153 to human HeLa cells at 80 uM after 3 hrs by fluorescence microscopic analysis; format: functional, organism-based
[9] = system: HeLa; assay: Cytotoxicity against human HeLa cells assessed as LDH release up to 60 uM after 3 hrs; format: cell-based
Summary of the method: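 HeLa cells seeded 1 day before in DMEM with 3% heat-inactivated FBS, then exposed to compound up to 60 μM at 37°C for 2–3 h. LDH in supernatant measured by kit. 0.1% Triton X-100 lysis gave the maximum and untreated cells the baseline; % cytotoxicity was calculated relative to both. Mean of three independent assays.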

[10] = system: Yersinia pestis; assay: (§4) Inhibition of T3SS-mediated YopM secretion in Yersinia pestis JG401 after 2 hrs by Western blotting
[11] = system: Yersinia pestis; assay: Inhibition of translocation of YopE::Bla fusion from pMM85 expressing Yersinia pestis JG153 to human HeLa cells at 40 uM after 3 hrs by fluorescence microscopic analysis; format: functional
[12] = system: Yersinia pestis; assay: Inhibition of T3SS-mediated YopM secretion in Yersinia pestis JG401 t up to 60 uM after 2 hrs by Western blotting
[13] = system: Yersinia pestis; assay: Inhibition of T3SS-mediated YopD secretion in Yersinia pestis JG401 at up to 60 uM after 2 hrs by Western blotting
[14] = system: Yersinia pestis; assay: Inhibition of T3SS-mediated YopD secretion in Yersinia pestis JG401 at 15 uM after 2 hrs by Western blotting
[15] = as §2
[16] = as §3
[17] = as §4

SMILES | Activity [1] | inhibition [2] | inhibition [3] | Activity [4] | Activity [5] | inhibition [7] | inhibition [8] | Activity [9] | inhibition [10] | further results
Cc1ccc(-c2nn(-c3ccccc3)cc2C2CC(c3cccs3)=NN2C(=O)CCCC(=O)O)cc1 (stereo unspecified) | Non-toxic | Dose-dependent effect | Dose-dependent effect | Non-toxic | Non-toxic | Dose-dependent effect | inactive | Non-toxic | Dose-dependent effect | INCC50 [6]: inactive
O=C(Nc1cccc(C2=NCCN2)c1)Nc1cccc(C2=NCCN2)c1 [IMIDOCARB DIPROPIONATE] | – | – | – | – | – | – | – | – | – | inhibition at 40 µM [11]: 50%
O=C(N/N=C/c1cc(Br)cc(Br)c1O)c1ccc([N+](=O)[O-])cc1 | – | – | – | – | Toxic | – | – | – | – | –
O=C(Nc1cccc(C2=NCCN2)c1)Nc1cccc(C2=NCCN2)c1 [IMIDOCARB] | Non-toxic | – | – | Non-toxic | Non-toxic | – | – | Non-toxic | – | –
O=C(Nc1cccc(C2=NCCN2)c1)Nc1cccc(C2=NCCN2)c1 | – | Dose-dependent effect | Dose-dependent effect | – | – | Dose-dependent effect | Active | – | Dose-dependent effect | inhibition [12]: inactive; inhibition [13]: inactive; inhibition ([6]; concentration not given here): 81%; inhibition [14]: 50%
Cc1ccc(CSc2nc(C(=O)O)ccc2C#N)cc1 | Non-toxic | Dose-dependent effect | Dose-dependent effect | Non-toxic | Non-toxic | Dose-dependent effect | inactive | Non-toxic | Dose-dependent effect | inhibition ([6]; concentration not given here): 96%
Cc1cc(O)ccc1Sc1ccc(O)cc1C | Toxic | Dose-dependent effect | – | Toxic | Non-toxic | Dose-dependent effect | – | Toxic | Dose-dependent effect | IC50 [15]: 10 µM; inhibition [6]: inactive; IC50 [16]: 10 µM; IC50 [17]: 10 µM

— ChEMBL document CHEMBL1629604, “Targeting type III secretion in Yersinia pestis” (Antimicrob Agents Chemother, 2009)
